Reference: ChEMBL document CHEMBL1137787 (J Med Chem, 2009)
pEC50, pIC50: −log10 of the molar value. Blank lines part the entries; values can stand above or below the molecule they belong to. The source made the active and inactive calls. The calls are words filed in the database; no cut-off is given here.

Tests used:
[1] = molecular target: T1, Metabotropic glutamate receptor 5 (Rattus norvegicus, UniProt P31424); test: Antagonist activity at rat mGlu5 receptor expressed in HEK293 cells assessed as inhibition of glutamate-induced response; assay type: functional, cell-based; settings: for pIC50: read-out: IC50; for IC50: hek293
T1 sequence (P31424 whole entry): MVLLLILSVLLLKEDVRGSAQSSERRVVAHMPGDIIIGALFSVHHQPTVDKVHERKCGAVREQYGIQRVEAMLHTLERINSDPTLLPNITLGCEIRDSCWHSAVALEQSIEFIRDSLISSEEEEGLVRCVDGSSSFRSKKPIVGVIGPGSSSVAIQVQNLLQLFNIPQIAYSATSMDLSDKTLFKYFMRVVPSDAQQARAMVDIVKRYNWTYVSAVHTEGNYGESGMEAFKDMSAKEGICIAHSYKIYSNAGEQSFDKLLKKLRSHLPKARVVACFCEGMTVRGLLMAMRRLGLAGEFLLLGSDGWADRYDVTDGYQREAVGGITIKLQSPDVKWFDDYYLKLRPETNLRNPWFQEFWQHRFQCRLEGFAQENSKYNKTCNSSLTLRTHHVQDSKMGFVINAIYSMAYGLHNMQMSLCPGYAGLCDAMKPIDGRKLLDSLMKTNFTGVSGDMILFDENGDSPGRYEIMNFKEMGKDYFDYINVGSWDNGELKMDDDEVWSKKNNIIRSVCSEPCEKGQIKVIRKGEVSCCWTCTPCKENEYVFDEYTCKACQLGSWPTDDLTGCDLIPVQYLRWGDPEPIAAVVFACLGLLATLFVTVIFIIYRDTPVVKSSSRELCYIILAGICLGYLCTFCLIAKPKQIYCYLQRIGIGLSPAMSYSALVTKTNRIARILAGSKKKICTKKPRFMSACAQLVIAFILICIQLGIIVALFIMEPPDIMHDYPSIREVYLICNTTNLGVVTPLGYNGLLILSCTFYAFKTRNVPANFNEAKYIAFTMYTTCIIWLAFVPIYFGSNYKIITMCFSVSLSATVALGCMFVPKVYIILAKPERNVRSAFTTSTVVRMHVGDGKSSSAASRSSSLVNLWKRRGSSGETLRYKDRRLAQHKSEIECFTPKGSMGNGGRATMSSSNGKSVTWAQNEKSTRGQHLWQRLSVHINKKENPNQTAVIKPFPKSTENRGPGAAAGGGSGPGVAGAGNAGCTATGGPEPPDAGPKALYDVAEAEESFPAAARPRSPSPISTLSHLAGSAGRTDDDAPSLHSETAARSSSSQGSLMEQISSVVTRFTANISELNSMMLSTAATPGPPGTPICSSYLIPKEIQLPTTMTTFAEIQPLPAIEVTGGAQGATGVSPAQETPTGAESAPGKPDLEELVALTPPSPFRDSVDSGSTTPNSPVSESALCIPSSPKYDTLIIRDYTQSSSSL

[2] = molecular target: Metabotropic glutamate receptor 5 (Rattus norvegicus) (UniProt P31424); test: Antagonist activity at rat mGlu5 receptor expressed in HEK293 cells assessed as inhibition of glutamate-induced response at 10 uM; assay type: functional, cell-based; design: scale not given: the % may be the effect or the level left
Sequence of Metabotropic glutamate receptor 5 (Rattus norvegicus) (P31424 21-1203 limits assumed): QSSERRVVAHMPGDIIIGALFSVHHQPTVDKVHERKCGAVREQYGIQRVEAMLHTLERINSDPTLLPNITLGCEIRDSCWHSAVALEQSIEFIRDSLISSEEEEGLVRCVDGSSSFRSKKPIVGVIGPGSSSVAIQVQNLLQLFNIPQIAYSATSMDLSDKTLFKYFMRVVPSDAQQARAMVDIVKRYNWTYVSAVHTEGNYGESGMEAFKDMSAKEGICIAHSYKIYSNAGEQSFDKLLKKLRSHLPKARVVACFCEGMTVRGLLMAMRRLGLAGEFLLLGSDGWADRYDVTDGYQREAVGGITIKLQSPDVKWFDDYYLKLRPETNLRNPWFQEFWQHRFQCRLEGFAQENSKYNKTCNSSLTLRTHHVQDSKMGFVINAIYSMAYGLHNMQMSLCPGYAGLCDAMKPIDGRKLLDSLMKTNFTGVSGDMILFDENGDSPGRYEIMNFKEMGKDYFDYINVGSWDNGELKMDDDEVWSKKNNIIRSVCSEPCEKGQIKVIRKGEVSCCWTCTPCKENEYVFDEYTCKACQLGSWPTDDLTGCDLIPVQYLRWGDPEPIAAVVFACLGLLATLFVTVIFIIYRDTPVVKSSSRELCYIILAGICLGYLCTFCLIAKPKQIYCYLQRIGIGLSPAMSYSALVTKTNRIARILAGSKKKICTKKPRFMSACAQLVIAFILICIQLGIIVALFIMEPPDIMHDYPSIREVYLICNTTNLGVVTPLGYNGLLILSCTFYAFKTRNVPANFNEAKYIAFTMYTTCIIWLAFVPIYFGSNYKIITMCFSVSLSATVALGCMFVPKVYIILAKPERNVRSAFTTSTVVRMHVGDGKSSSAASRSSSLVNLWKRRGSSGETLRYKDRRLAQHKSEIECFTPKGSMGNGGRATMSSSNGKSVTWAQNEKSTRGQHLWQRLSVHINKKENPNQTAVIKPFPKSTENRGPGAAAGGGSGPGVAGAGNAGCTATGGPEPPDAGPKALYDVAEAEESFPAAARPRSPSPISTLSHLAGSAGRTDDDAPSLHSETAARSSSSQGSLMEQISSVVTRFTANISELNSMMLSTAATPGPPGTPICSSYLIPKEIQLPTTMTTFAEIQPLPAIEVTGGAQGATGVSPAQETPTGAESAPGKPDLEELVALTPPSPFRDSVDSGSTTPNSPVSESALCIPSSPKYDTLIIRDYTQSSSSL

[3] = molecular target: Metabotropic glutamate receptor 1 (Homo sapiens, UniProt Q13255); test: Antagonist activity at mGlu1 receptor; assay type: functional
Sequence of Metabotropic glutamate receptor 1 (Q13255 whole entry): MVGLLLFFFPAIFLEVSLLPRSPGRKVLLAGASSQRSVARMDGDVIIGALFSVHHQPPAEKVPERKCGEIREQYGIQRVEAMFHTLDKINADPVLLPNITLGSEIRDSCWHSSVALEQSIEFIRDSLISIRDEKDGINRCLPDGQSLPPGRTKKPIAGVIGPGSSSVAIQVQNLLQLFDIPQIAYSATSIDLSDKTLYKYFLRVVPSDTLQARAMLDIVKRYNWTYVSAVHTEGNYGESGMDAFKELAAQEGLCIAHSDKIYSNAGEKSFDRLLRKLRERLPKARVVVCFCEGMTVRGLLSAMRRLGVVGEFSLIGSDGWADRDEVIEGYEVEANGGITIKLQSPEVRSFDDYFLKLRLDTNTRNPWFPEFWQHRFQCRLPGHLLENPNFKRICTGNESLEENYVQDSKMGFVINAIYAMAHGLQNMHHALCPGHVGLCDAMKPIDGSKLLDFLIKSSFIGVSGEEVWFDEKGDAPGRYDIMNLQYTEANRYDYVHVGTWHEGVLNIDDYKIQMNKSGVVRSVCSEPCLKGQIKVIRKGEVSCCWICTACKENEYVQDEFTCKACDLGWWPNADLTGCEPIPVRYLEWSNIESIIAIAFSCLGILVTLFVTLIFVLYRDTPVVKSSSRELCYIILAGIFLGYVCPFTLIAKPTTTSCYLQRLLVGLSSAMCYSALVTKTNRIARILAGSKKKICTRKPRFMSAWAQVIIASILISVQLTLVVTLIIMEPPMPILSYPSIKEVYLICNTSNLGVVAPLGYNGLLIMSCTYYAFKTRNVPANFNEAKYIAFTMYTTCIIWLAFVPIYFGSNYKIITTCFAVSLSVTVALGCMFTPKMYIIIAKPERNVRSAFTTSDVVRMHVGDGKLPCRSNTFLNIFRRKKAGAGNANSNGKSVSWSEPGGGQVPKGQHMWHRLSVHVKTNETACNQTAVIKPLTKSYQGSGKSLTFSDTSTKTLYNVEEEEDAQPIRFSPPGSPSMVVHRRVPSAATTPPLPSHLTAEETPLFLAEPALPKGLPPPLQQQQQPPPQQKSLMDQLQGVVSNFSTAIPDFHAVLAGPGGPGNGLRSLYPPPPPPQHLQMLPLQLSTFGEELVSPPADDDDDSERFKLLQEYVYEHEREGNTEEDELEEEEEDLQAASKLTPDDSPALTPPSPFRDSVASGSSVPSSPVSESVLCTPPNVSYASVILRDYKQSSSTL

[4] = molecular target: Metabotropic glutamate receptor 2 (Homo sapiens, UniProt Q14416); test: Antagonist activity at mGlu2 receptor; assay type: functional
Sequence of Metabotropic glutamate receptor 2 (Q14416 whole entry): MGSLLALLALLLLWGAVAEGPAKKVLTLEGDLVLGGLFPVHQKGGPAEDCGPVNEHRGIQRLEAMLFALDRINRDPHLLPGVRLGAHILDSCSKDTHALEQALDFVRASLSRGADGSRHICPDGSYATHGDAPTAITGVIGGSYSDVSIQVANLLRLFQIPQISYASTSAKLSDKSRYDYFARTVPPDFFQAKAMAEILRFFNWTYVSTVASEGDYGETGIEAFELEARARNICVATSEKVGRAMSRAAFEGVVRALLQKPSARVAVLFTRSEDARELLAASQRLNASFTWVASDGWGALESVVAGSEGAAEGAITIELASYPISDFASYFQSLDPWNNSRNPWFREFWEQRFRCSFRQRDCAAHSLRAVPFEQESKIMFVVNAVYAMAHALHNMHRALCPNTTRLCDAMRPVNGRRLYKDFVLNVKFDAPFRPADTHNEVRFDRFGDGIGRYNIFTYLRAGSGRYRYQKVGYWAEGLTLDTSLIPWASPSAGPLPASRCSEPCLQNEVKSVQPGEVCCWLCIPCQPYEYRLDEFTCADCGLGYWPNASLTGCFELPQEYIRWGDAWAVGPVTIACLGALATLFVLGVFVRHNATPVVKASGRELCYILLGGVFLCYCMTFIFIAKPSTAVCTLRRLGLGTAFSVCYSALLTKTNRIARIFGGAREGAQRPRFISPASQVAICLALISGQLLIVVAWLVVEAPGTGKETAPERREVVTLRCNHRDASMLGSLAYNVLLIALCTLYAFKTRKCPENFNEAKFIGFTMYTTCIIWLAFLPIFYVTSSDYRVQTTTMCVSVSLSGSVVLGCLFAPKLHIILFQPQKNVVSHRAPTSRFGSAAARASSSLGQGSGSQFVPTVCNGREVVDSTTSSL

[5] = molecular target: Metabotropic glutamate receptor 3 (Homo sapiens, UniProt Q14832); test: Antagonist activity at mGlu3 receptor; assay type: functional
[6] = molecular target: Metabotropic glutamate receptor 4 (Homo sapiens, UniProt Q14833); test: Antagonist activity at mGlu4 receptor; assay type: functional
[7] = molecular target: Metabotropic glutamate receptor 7 (Homo sapiens, UniProt Q14831); test: Antagonist activity at mGlu7 receptor; assay type: functional
[8] = molecular target: Metabotropic glutamate receptor 8 (Homo sapiens, UniProt O00222); test: Antagonist activity at mGlu8 receptor; assay type: functional
Rattus norvegicus [9] = test: Anxiolytic activity against Sprague-Dawley rat Geller-Seifter conflict model assessed as increase punished response rate at 30 mg/kg, ip; assay type: functional; settings: route intraperitoneal
How it was run: (§1)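 Modified Geller-Seifter conflict schedule with punished and unpunished components. Animals were tested on 1, 3, 10 and 30 mg/kg and on vehicle. Read-out was the number of responses in each component, as mean ± SEM for eighteen animals. Analysis used ANOVA with Newman-Keuls post hoc comparison to vehicle.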

Rattus norvegicus [10] = test: Anxiolytic activity against ip dosed Sprague-Dawley rat Geller-Seifter conflict model assessed as increase in punished response; assay type: functional, organism-based; how it was run: as §1
[11] = molecular target: T1, Metabotropic glutamate receptor 5; test: (§2) Positive allosteric modulator activity at rat mGlu5 receptor expressed in HEK293 cells assessed as potentiation of glutamate-induced response relative to glutamate; assay type: cell-based; settings: for EC50: hek293; for pEC50: read-out: EC50
[12] = molecular target: Metabotropic glutamate receptor 5 (Rattus norvegicus) (UniProt P31424); test: Positive allosteric modulator activity at rat mGlu5 receptor expressed in HEK293 cells assessed as fold shift in glutamate induced response at 10 uM; assay type: cell-based
[13] = molecular target: Metabotropic glutamate receptor 5 (Rattus norvegicus) (UniProt P31424); test: as §2; assay type: cell-based
Rattus norvegicus [14] = test: Antipsychotic activity in Sprague-Dawley rat assessed as reversal of amphetamine-induced hyperlocomotion administered ip 30 mins before amphetamine-challenge; assay type: functional, organism-based
How it was run: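 Rats were given the test compound i.p. at 3, 10 or 30 mg/kg in 10% Tween 80 vehicle. Thirty minutes later they received amphetamine, 1 mg/kg s.c. Locomotor activity was then measured. Test compound or vehicle alone was also assessed without amphetamine.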

Compound: Cc1cccc(C#Cc2cncnc2)c1
pIC50 [1]: 8.12

Compound: Cc1cccc(C#Cc2ncccn2)c1
pIC50 [1]: 7.97
Activity [2]: 100%
pIC50 [3]: < 5.00
pIC50 [4]: < 5.00
pIC50 [5]: < 5.00
pIC50 [6]: < 5.00
pIC50 [7]: < 5.00
pIC50 [8]: < 5.00
Activity (Rattus norvegicus [9]): 300%
Activity (Rattus norvegicus [10]): Dose-dependent effect

Compound: COc1ncc(C#Cc2ccccc2)cn1
EC50 [11]: Not Active

Compound: CCc1ncc(C#Cc2cccc(C)c2)cn1
EC50 [11]: Not Active

Compound: CCOc1ncc(C#Cc2ccccc2)cn1
IC50 [1]: Not Active

Compound: Cc1ccc(C#Cc2ncccn2)cc1
pIC50 [1]: < 5.00
Activity [13]: inactive

Compound: COc1ncc(C#Cc2ccc(C)cc2)cn1
EC50 [11]: Not Active

Compound: C(#Cc1cncnc1)c1ccccc1
pIC50 [1]: 6.31
Activity [13]: 29%

Compound: CCc1ncc(C#Cc2ccc(C)cc2)cn1
EC50 [11]: Not Active

Compound: C(#Cc1ncccn1)c1ccccc1
pIC50 [1]: 6.71
Activity [2]: 100%

Compound: CNc1ncc(C#Cc2cccc(C)c2)cn1
fold change (FC) [12]: 5.9
pEC50 [11]: 7.68

Compound: CSc1ncc(C#Cc2cccc(C)c2)cn1
EC50 [11]: Not Active

Compound: CCOc1ncc(C#Cc2ccc(C)cc2)cn1
IC50 [1]: Not Active

Compound: CNc1ncc(C#Cc2ccccc2)cn1
fold change (FC) [12]: 15
pIC50 [3]: < 5.00
pIC50 [4]: < 5.00
pIC50 [5]: < 5.00
pIC50 [7]: < 5.00
pIC50 [8]: < 5.00
Activity (Rattus norvegicus [14]): Dose-dependent effect
pEC50 [11]: 7.84

More lines, now with the values ahead:

EC50 [11]: Not Active
Compound: Cc1ccc(C#Cc2cnc(C)nc2)cc1

EC50 [11]: Not Active
Compound: COc1ncc(C#Cc2cccc(C)c2)cn1

fold change (FC) [12]: 6
pEC50 [11]: 6.61
Compound: CC(C)(C)c1ncc(C#Cc2ccccc2)cn1

EC50 [11]: Not Active
Compound: CCNc1ncc(C#Cc2ccccc2)cn1

EC50 [11]: Not Active
Compound: CCNc1ncc(C#Cc2cccc(C)c2)cn1

EC50 [11]: Not Active
Compound: CCc1ncc(C#Cc2ccccc2)cn1

fold change (FC) [12]: 5.7
pEC50 [11]: 6.15
Compound: CNc1ncc(C#Cc2ccc(C)cc2)cn1

EC50 [11]: Not Active
Compound: CSc1ncc(C#Cc2ccc(C)cc2)cn1

pIC50 [1]: 7.68
Activity [2]: 100%
Compound: CCOc1ncc(C#Cc2cccc(C)c2)cn1

fold change (FC) [12]: 11
pEC50 [11]: 6.92
Compound: CSc1ncc(C#Cc2ccccc2)cn1

EC50 [11]: Not Active
Compound: Cc1cccc(C#Cc2cnc(C(C)(C)C)nc2)c1

fold change (FC) [12]: 4.2
Compound: Cc1ccc(C#Cc2cncnc2)cc1

EC50 [11]: Not Active
Compound: CCNc1ncc(C#Cc2ccc(C)cc2)cn1

EC50 [11]: Not Active
Compound: Cc1cccc(C#Cc2cnc(C)nc2)c1

EC50 [11]: Not Active
Compound: Cc1ncc(C#Cc2ccccc2)cn1

EC50 [11]: Not Active
Compound: Cc1ccc(C#Cc2cnc(C(C)(C)C)nc2)cc1
